Data: ChEMBL document CHEMBL3779766, “Synthesis and biological evaluation of quinoline analogues of flavones as potential anticancer agents and tubulin polymerization inhibitors” (Eur J Med Chem, 2016)
Active and inactive are the calls of the source. The rule behind the calls is not given here.

Key:
Tubulin (Sus scrofa) [1] = biological target: T1, Tubulin (Sus scrofa) (UniProt P02554+P02550); assay: Inhibition of porcine brain tubulin polymerization at 100 uM measured for 1 hr by fluorescence assay
T1 sequence (P02550 whole entry, looked up): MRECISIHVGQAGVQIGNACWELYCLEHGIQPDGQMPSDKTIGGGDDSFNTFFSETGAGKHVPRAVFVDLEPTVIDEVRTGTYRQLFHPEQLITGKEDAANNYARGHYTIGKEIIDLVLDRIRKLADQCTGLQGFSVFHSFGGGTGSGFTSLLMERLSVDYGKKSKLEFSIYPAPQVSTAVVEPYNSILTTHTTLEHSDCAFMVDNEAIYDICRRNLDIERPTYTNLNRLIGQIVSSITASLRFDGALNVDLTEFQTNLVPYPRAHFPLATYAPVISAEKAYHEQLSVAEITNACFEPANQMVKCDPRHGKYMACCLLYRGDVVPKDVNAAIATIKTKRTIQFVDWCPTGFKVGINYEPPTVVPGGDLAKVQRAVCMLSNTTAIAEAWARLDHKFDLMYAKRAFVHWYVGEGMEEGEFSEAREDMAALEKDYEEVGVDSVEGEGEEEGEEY
T1 sequence (P02554 whole entry, looked up): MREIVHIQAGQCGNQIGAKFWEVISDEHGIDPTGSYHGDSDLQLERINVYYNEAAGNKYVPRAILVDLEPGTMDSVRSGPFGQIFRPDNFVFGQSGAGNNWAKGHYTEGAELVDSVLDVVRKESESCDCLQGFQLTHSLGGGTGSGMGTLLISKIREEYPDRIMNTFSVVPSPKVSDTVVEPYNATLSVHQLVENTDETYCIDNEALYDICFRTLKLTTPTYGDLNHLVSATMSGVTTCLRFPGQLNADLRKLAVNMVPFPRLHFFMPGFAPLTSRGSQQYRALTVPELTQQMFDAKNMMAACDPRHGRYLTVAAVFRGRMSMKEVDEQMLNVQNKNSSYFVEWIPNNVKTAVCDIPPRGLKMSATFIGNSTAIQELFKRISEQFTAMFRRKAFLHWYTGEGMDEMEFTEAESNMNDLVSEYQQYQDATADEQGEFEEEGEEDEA
Procedure, shortened: (§1)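 Polymerization was tracked by a fluorescent reporter incorporating into microtubules (ex 360/em 420 nm) every 1 min for 1 h. Controls were paclitaxel 3 µM (stabilizer) and CA-4 10 µM (destabilizer).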

[2] = Antiproliferative activity against human MCF7/MX cells assessed as cell viability after 48 hrs by MTT assay; assay type: functional, cell-based
Procedure, shortened: (§2)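 Cancer cells were seeded at 5×10³ per well in RPMI complete medium. The next day the medium was replaced with a range of test concentrations, with a no-drug RPMI control. Plates ran 48 h at 37 °C, then MTT (4 mg/mL solution) was added for 3 h. Formazan was dissolved in DMSO and absorbance read at 540 nm. Triplicate determinations.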

A2780 [3] = assay: Antiproliferative activity against human A2780 cells assessed as cell viability after 48 hrs by MTT assay; assay type: functional, cell-based; settings: A2780, 48 h; procedure, shortened: as §2
A2780 [4] = assay: Antiproliferative activity against cisplatin resistant human A2780 cells assessed as cell viability after 48 hrs by MTT assay; assay type: functional, cell-based; settings: A2780, 48 h; procedure, shortened: as §2
MCF7 [5] = assay: Antiproliferative activity against human MCF7 cells assessed as cell viability after 48 hrs by MTT assay; assay type: functional, cell-based; settings: MCF7, 48 h; procedure, shortened: as §2
Tubulin (Sus scrofa) [6] = biological target: T1, Tubulin (Sus scrofa); assay: Inhibition of porcine brain tubulin polymerization at 50 uM measured for 1 hr by fluorescence assay; procedure, shortened: as §1
A2780 [7] = assay: Induction of apoptosis in human A2780 cells assessed as accumulation at sub G1 phase at 50 uM after 72 hrs by propidium iodide staining based flow cytometry; assay type: functional, cell-based
Procedure, shortened: (§3)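 2.5×10⁵ cells were seeded in 6-well plates for 24 h, then treated for 72 h alongside a vehicle control (0.05% DMSO). Cells were ethanol-fixed (70%), then incubated 0.5 h at 37 °C with RNase A (1 mg/mL) plus propidium iodide. Flow cytometry (FL2) gave the percentage of cells in the sub-G1 region as the apoptotic fraction.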

A2780 [8] = assay: Cell cycle arrest in human A2780 cells assessed as accumulation at G2/M phase at 50 uM after 24 hrs by propidium iodide staining based flow cytometry (reference value: 12.71%); assay type: functional
A2780 [9] = assay: Cell cycle arrest in cisplatin resistant human A2780 cells assessed as accumulation at G2/M phase at 50 uM after 24 hrs by propidium iodide staining based flow cytometry (reference value: 19.63%); assay type: functional
MCF7 [10] = assay: Induction of apoptosis in human MCF7 cells assessed as accumulation at sub G1 phase at 50 uM after 72 hrs by propidium iodide staining based flow cytometry; assay type: functional, cell-based; procedure, shortened: as §3
MCF7/MX = assay: Induction of apoptosis in human MCF7/MX cells assessed as accumulation at sub G1 phase at 50 uM after 72 hrs by propidium iodide staining based flow cytometry; assay type: functional, cell-based; procedure, shortened: as §3
[11] = Cell cycle arrest in human MCF7/MX cells assessed as accumulation at G2/M phase at 50 uM after 72 hrs by propidium iodide staining based flow cytometry (reference value: 5.68%); assay type: functional
A2780 [12] = assay: Induction of apoptosis in cisplatin resistant human A2780 cells assessed as accumulation at sub G1 phase at 50 uM after 72 hrs by propidium iodide staining based flow cytometry; assay type: functional, cell-based; procedure, shortened: as §3
MCF7 [13] = assay: Cell cycle arrest in human MCF7 cells assessed as accumulation at G2/M phase at 50 uM after 72 hrs by propidium iodide staining based flow cytometry (reference value: 6.18%); assay type: functional
A2780 [14] = assay: Cell cycle arrest in cisplatin resistant human A2780 cells assessed as accumulation at G2/M phase at 100 uM after 24 hrs by propidium iodide staining based flow cytometry (reference value: 19.63%); assay type: functional
A2780 [15] = assay: Cell cycle arrest in human A2780 cells assessed as accumulation at G2/M phase at 100 uM after 24 hrs by propidium iodide staining based flow cytometry (reference value: 12.71%); assay type: functional
MCF7 [16] = assay: Cell cycle arrest in human MCF7 cells assessed as accumulation at G2/M phase at 100 uM after 72 hrs by propidium iodide staining based flow cytometry (reference value: 6.18%); assay type: functional
[17] = Cell cycle arrest in human MCF7/MX cells assessed as accumulation at G2/M phase at 100 uM after 72 hrs by propidium iodide staining based flow cytometry (reference value: 5.68%); assay type: functional
[18] = Cell cycle arrest in human MCF7/MX cells assessed as accumulation at G2/M phase at 3 uM after 72 hrs by propidium iodide staining based flow cytometry (reference value: 5.68%); assay type: functional
A2780 [19] = assay: Cell cycle arrest in cisplatin resistant human A2780 cells assessed as accumulation at G2/M phase at 3 uM after 24 hrs by propidium iodide staining based flow cytometry (reference value: 19.63%); assay type: functional
A2780 [20] = assay: Cell cycle arrest in human A2780 cells assessed as accumulation at G2/M phase at 3 uM after 24 hrs by propidium iodide staining based flow cytometry (reference value: 12.71%); assay type: functional
Tubulin (Sus scrofa) [21] = biological target: T1, Tubulin (Sus scrofa); settings: 10 uM
MCF7 [22] = assay: Cell cycle arrest in human MCF7 cells assessed as accumulation at G2/M phase at 3 uM after 72 hrs by propidium iodide staining based flow cytometry (reference value: 6.18%); assay type: functional

SMILES | IC50 [2] [µM] | IC50 (A2780 [3]) [µM] | IC50 (A2780 [4]) [µM] | IC50 (MCF7 [5]) [µM] | also measured
COc1ccc(-c2cc(C(=O)O)c3c(OC)c(OC)c(OC)cc3n2)cc1 | > 100 | > 100 | > 100 | > 100 | inhibition (Tubulin (Sus scrofa) [1]): Active
COc1cc2nc(-c3ccc(O)cc3)cc(C(=O)O)c2c(OC)c1OC | > 100 | > 100 | > 100 | > 100 | 
COc1ccc(-c2cc(CO)c3c(OC)c(OC)c(OC)cc3n2)cc1 | 39.8 | 8.04 | 28.4 | 16.4 | inhibition (Tubulin (Sus scrofa) [6]): Active
COc1cc(-c2cc(CO)c3c(OC)c(OC)c(OC)cc3n2)cc(OC)c1OC | 14.1 | 11.4 | 8.15 | 16.3 | Activity (A2780 [7]): Active; Activity (A2780 [8]): 79.59%; Activity (A2780 [9]): 62.31%; Activity (MCF7 [10]): Active; Activity (MCF7/MX): Active; Activity [11]: 44.8%; Activity (A2780 [12]): Active; inhibition (Tubulin (Sus scrofa) [6]): Active; Activity (MCF7 [13]): 79.59%
COc1cc(-c2cc(C(=O)O)c3c(OC)c(OC)c(OC)cc3n2)cc(OC)c1OC | > 100 | > 100 | > 100 | > 100 | 
COc1ccc(-c2cc(C(=O)O)c3c(OC)c(OC)c(OC)cc3n2)cc1OC | > 100 | > 100 | > 100 | > 100 | 
COc1cc(-c2cc(C(=O)O)c3c(OC)c(OC)c(OC)cc3n2)ccc1O | > 100 | > 100 | > 100 | > 100 | inhibition (Tubulin (Sus scrofa) [1]): Active
COc1ccc(-c2cc(C(=O)O)c3c(OC)c(OC)c(OC)cc3n2)cc1O | 98.5 | 38.7 | > 100 | 56.3 | inhibition (Tubulin (Sus scrofa) [1]): inactive; Activity (A2780 [14]): 43.12%; Activity (A2780 [15]): 62.15%; Activity (MCF7 [16]): 8%; Activity [17]: 3.74%
COc1cc2nc(-c3cccc(O)c3)cc(C(=O)O)c2c(OC)c1OC | > 100 | > 100 | > 100 | > 100 | 
COc1cc(-c2cc(CO)c3c(OC)c(OC)c(OC)cc3n2)ccc1O | 53.9 | 9.19 | 52.2 | 49.7 | 
COc1ccc(-c2cc(CO)c3c(OC)c(OC)c(OC)cc3n2)cc1OC | 37.1 | 7.98 | 23.1 | 60.7 | inhibition (Tubulin (Sus scrofa) [6]): Active
COc1cc2nc(-c3ccc(O)cc3O)cc(C(=O)O)c2c(OC)c1OC | > 100 | > 100 | > 100 | > 100 | inhibition (Tubulin (Sus scrofa) [1]): Active
COc1ccc(-c2cc(CO)c3c(OC)c(OC)c(OC)cc3n2)cc1O | 21.5 | 29.6 | 43.3 | 59.5 | inhibition (Tubulin (Sus scrofa) [6]): Active
COc1ccc(/C=C\c2cc(OC)c(OC)c(OC)c2)cc1O [COMBRETASTATIN A4] | 2.97 | 2.84 | 2.95 | 1.23 | Activity [18]: 43.2%; Activity (A2780 [19]): 25.41%; Activity (A2780 [20]): 78.38%; inhibition (Tubulin (Sus scrofa) [21]): Active; Activity (MCF7 [22]): 80.09%
